Assay results published in ChEMBL document CHEMBL4428042, “Discovery and Characterization of a Class of Pyrazole Inhibitors of Bacterial Undecaprenyl Pyrophosphate Synthase” (J Med Chem, 2016).
In brackets after ≈: the same amount, converted by molar mass. Activity calls are given as the source filed them. The calls are words filed in the database; no cut-off is given here.

How the values were obtained:
Streptococcus pyogenes = assay: Antibacterial activity against Streptococcus pyogenes 1307006P incubated for 18 to 24 hrs by broth microdilution method; assay type: functional
Staphylococcus aureus [1] = assay: Binding affinity to N-terminal FLAG-tagged and C-terminal SBP-tagged Staphylococcus aureus recombination UppS assessed change in melting temperature at 10 uM by SYPRO Orange based assay
Streptococcus pneumoniae [2] = assay: Antibacterial activity against Streptococcus pneumoniae Ery2 incubated for 18 to 24 hrs by broth microdilution method; assay type: functional
Escherichia coli = assay: Antibacterial activity against Escherichia coli 120 deficient in AcrAB incubated for 18 to 24 hrs by broth microdilution method; assay type: functional
Moraxella catarrhalis = assay: Antibacterial activity against Moraxella catarrhalis 1502 incubated for 18 to 24 hrs by broth microdilution method; assay type: functional
Haemophilus influenzae [3] = assay: Antibacterial activity against Haemophilus influenzae H128 incubated for 18 to 24 hrs by broth microdilution method; assay type: functional
Staphylococcus aureus [4] = assay: Antibacterial activity against Staphylococcus aureus RN4220 transfected with pYH4 in presence of anhydrotetracycline incubated for 18 to 24 hrs by broth microdilution method; assay type: functional
[5] = target: T1, Ditrans,polycis-undecaprenyl-diphosphate synthase ((2E,6E)-farnesyl-diphosphate specific) (Acinetobacter baumannii, UniProt V5VCK8); assay: Inhibition of hexa-histidine tagged Acinetobacter baumannii UppS expressed in Escherichia coli assessed as reduction in IPP condensation to growing prenyl chain by measuring pyrophosphate production
T1 sequence (V5VCK8 whole entry): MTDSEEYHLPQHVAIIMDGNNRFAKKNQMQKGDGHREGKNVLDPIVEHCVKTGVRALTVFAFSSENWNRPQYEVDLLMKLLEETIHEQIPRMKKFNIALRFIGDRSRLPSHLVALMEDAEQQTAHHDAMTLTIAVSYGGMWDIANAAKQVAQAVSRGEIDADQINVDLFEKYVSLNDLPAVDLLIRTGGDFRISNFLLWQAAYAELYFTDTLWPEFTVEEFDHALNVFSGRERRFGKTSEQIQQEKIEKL

Staphylococcus aureus [6] = assay: Antibacterial activity against Staphylococcus aureus OXFORD incubated for 18 to 24 hrs by broth microdilution method; assay type: functional
Streptococcus pneumoniae [7] = assay: Antibacterial activity against Streptococcus pneumoniae 1629 incubated for 18 to 24 hrs by broth microdilution method; assay type: functional
[8] = Cytotoxicity against mouse L5178Y TK+/- suspension cells incubated for 72 hrs by Cell-titer-Glo reagent based assay; conditions: read-out: TC50
[9] = target: T2, Ditrans,polycis-undecaprenyl-diphosphate synthase ((2E,6E)-farnesyl-diphosphate specific) (Pseudomonas aeruginosa (strain ATCC 15692 / DSM 22644 / CIP 104116 / JCM14847 / LMG 12228 / 1C / PRS 101 / PAO1), UniProt Q9HXY2); assay: Inhibition of hexa-histidine tagged Pseudomonas aeruginosa UppS expressed in Escherichia coli assessed as reduction in IPP condensation to growing prenyl chain by measuring pyrophosphate production incubated for 30 mins
T2 sequence (Q9HXY2 whole entry): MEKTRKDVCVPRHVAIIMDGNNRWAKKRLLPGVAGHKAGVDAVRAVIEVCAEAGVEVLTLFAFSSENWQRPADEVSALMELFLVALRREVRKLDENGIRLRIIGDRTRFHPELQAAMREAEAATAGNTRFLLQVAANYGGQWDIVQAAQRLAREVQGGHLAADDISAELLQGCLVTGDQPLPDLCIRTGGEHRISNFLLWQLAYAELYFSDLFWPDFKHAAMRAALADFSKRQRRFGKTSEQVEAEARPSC

Staphylococcus aureus [10] = assay: Antibacterial activity against Staphylococcus aureus RN4220 transfected with pYH4-UppS in presence of anhydrotetracycline incubated for 18 to 24 hrs by broth microdilution method; assay type: functional
How it was run: (§1)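 S. aureus strain carrying an inducible uppS over-expression plasmid, with anhydrotetracycline inducer at 0.1 µg/mL. MIC was compared with the un-induced system and with a plasmid vector control strain.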

Klebsiella pneumoniae = assay: Antibacterial activity against Klebsiella pneumoniae 1161486a deficient in tolC incubated for 18 to 24 hrs by broth microdilution method; assay type: functional
Acinetobacter baumannii = assay: Antibacterial activity against Acinetobacter baumannii ACM1010 incubated for 18 to 24 hrs by broth microdilution method; assay type: functional
Staphylococcus aureus [11] = assay: Antibacterial activity against Staphylococcus aureus WCUH29 incubated for 18 to 24 hrs by broth microdilution method; assay type: functional
Staphylococcus aureus [12] = assay: Antibacterial activity against Staphylococcus aureus RN4220 transfected with pYH4-UppS in absence of anhydrotetracycline incubated for 18 to 24 hrs by broth microdilution method; assay type: functional
Pseudomonas aeruginosa = assay: Antibacterial activity against Pseudomonas aeruginosa PAO322 deficient in MexA/B/C/D/E/F incubated for 18 to 24 hrs by broth microdilution method; assay type: functional
[13] = target: T3, Ditrans,polycis-undecaprenyl-diphosphate synthase ((2E,6E)-farnesyl-diphosphate specific) (Klebsiella pneumoniae, UniProt A0A080SPQ8); assay: Inhibition of hexa-histidine tagged Klebsiella pneumoniae UppS expressed in Escherichia coli assessed as reduction in IPP condensation to growing prenyl chain by measuring pyrophosphate production
T3 sequence (A0A080SPQ8 whole entry): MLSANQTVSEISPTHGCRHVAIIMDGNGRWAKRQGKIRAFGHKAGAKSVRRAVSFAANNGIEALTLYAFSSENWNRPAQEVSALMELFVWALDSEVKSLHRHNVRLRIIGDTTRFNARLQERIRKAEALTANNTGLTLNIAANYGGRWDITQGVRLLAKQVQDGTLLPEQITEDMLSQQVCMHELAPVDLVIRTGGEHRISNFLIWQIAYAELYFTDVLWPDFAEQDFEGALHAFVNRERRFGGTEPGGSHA

Staphylococcus aureus [14] = assay: Binding affinity to N-terminal FLAG-tagged and C-terminal SBP-tagged Staphylococcus aureus recombinant UppS expressed in Escherichia coli by affinity selection based ELT screen assay
[15] = Inhibition of N-terminal FLAG-tagged and C-terminal SBP-tagged Staphylococcus aureus recombination UppS assessed as reduction in IPP condensation to growing prenyl chain by measuring pyrophosphate production incubated for 30 mins
Haemophilus influenzae [16] = assay: Antibacterial activity against Haemophilus influenzae H128 deficient in AcrA incubated for 18 to 24 hrs by broth microdilution method; assay type: functional
Staphylococcus aureus [17] = assay: Antibacterial activity against Staphylococcus aureus RN4220 transfected with pYH4 in absence of anhydrotetracycline incubated for 18 to 24 hrs by broth microdilution method; assay type: functional
Staphylococcus aureus [18] = assay: Antibacterial activity against Staphylococcus aureus RN4220 expressing wild type UppS incubated for 18 to 24 hrs by broth microdilution method; assay type: functional
Staphylococcus aureus [19] = assay: Resistance index, ratio of MIC for antibacterial activity against Staphylococcus aureus RN4220 transfected with pYH4-UppS in presence of anhydrotetracycline to MIC for antibacterial activity against Staphylococcus aureus RN4220 transfected with pYH4-UppS in absence of anhydrotetracycline; assay type: functional; how it was run: as §1
Staphylococcus aureus [20] = assay: Antibacterial activity against Staphylococcus aureus RN4220 expressing UppS F103L mutant incubated for 18 to 24 hrs by broth microdilution method; assay type: functional
How it was run: (§2)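 S. aureus resistant mutants were isolated from the wild-type laboratory strain in the presence of the pyrazole UppS inhibitor and then tested for MIC.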

Staphylococcus aureus [21] = assay: Antibacterial activity against Staphylococcus aureus RN4220 expressing UppS F148L mutant incubated for 18 to 24 hrs by broth microdilution method; assay type: functional; how it was run: as §2

SMILES	MIC (Streptococcus pyogenes)	ΔTm (Staphylococcus aureus [1])	MIC (Streptococcus pneumoniae [2])	MIC (Escherichia coli)	MIC (Moraxella catarrhalis)	MIC (Haemophilus influenzae [3])	MIC (Staphylococcus aureus [4])	IC50 [5]	MIC (Staphylococcus aureus [6])	MIC (Streptococcus pneumoniae [7])	CC50 at 72 h [8]	IC50 [9]	MIC (Staphylococcus aureus [10])	MIC (Klebsiella pneumoniae)	MIC (Acinetobacter baumannii)	MIC (Staphylococcus aureus [11])	MIC (Staphylococcus aureus [12])	MIC (Pseudomonas aeruginosa)	IC50 [13]	MIC (Haemophilus influenzae [16])	other results
Cc1ccc(-c2c(C(=O)N(CCC(N)=O)Cc3ccc(OC(C)C)cc3)cnn2Cc2ccccc2)cc1	128 µg/mL (≈ 251 µM)	11 °C	128 µg/mL (≈ 251 µM)	> 128 µg/mL	32 µg/mL (≈ 62.7 µM)	> 128 µg/mL	32 µg/mL	> 100 µM	32 to 64 µg/mL (≈ 62.7 to 125 µM)	128 µg/mL (≈ 251 µM)	100 µM	> 100 µM	> 128 µg/mL	> 128 µg/mL	> 128 µg/mL	32 to 64 µg/mL (≈ 62.7 to 125 µM)	128 µg/mL (≈ 251 µM)	> 128 µg/mL	> 100 µM	32 µg/mL (≈ 62.7 µM)	Activity (Staphylococcus aureus [14]): Active; IC50 [15]: 0.97 µM; MIC (Staphylococcus aureus [17]): 64 µg/mL (≈ 125 µM)
CC(C)Oc1ccc(CN(CCC(N)=O)C(=O)c2cnn(Cc3ccccc3)c2-c2ccc3sccc3c2)cc1	64 µg/mL (≈ 116 µM)	8 °C	32 to 64 µg/mL (≈ 57.9 to 116 µM)	> 128 µg/mL	8 to 16 µg/mL (≈ 14.5 to 28.9 µM)	> 128 µg/mL	8 µg/mL	> 100 µM	8 µg/mL (≈ 14.5 µM)	32 to 64 µg/mL (≈ 57.9 to 116 µM)	25 µM	> 100 µM	64 µg/mL	> 128 µg/mL	> 128 µg/mL	4 to 8 µg/mL (≈ 7.24 to 14.5 µM)	32 µg/mL (≈ 57.9 µM)	> 128 µg/mL	> 100 µM	8 to 16 µg/mL (≈ 14.5 to 28.9 µM)	MIC (Staphylococcus aureus [18]): 8 µg/mL (≈ 14.5 µM); Ratio (Staphylococcus aureus [19]): 2; MIC (Staphylococcus aureus [20]): 64 µg/mL (≈ 116 µM); Activity (Staphylococcus aureus [14]): Active; IC50 [15]: 0.19 µM; MIC (Staphylococcus aureus [17]): 8 µg/mL (≈ 14.5 µM); MIC (Staphylococcus aureus [21]): 64 µg/mL (≈ 116 µM)
C[C@@H](O)[C@H]1C(=O)N2C(C(=O)O)=C(S[C@@H]3CN[C@H](C(=O)N(C)C)C3)[C@H](C)[C@H]12 [MEROPENEM]	≤ 0.008 µg/mL		0.016 µg/mL (≈ 0.0417 µM)	0.03 µg/mL (≈ 0.0782 µM)	≤ 0.008 µg/mL	0.125 µg/mL (≈ 0.326 µM)			0.125 µg/mL (≈ 0.326 µM)	0.016 µg/mL (≈ 0.0417 µM)				0.03 µg/mL (≈ 0.0782 µM)	0.5 µg/mL (≈ 1.3 µM)	2 µg/mL (≈ 5.22 µM)		0.5 µg/mL (≈ 1.3 µM)		0.125 µg/mL (≈ 0.326 µM)	
O=C(O)c1cn(C2CC2)c2cc(N3CCNCC3)c(F)cc2c1=O [CIPROFLOXACIN]	0.5 µg/mL (≈ 1.51 µM)		2 µg/mL (≈ 6.04 µM)	≤ 0.008 µg/mL	0.03 µg/mL (≈ 0.0905 µM)	≤ 0.008 µg/mL				0.25 µg/mL (≈ 0.754 µM)				≤ 0.008 µg/mL	> 8 µg/mL	0.5 µg/mL (≈ 1.51 µM)		≤ 0.008 µg/mL		≤ 0.008 µg/mL	
